Experimental data as given in ChEMBL document CHEMBL2311269, “Identification of benzofuran-3-yl(phenyl)methanones as novel SIRT1 inhibitors: binding mode, inhibitory mechanism and biological action” (Eur J Med Chem, 2013).
pIC50, pKi: −log10 of the molar value. The source made the active and inactive calls. The calls are words filed in the database; no cut-off is given here.

Tests used:
[1] = target: T1, NAD-dependent protein deacetylase sirtuin-1 (Homo sapiens, UniProt Q96EB6); experiment: Inhibition of N-terminal His6-tagged SIRT1 coding region (156-664) (unknown origin) expressed in Escherichia coli BL21(DE3) using 31.25 uM ac-RHKKac-AMC and 750 uM NAD+ as substrate after 45 mins by fluorometric analysis
T1 sequence (Q96EB6 whole entry): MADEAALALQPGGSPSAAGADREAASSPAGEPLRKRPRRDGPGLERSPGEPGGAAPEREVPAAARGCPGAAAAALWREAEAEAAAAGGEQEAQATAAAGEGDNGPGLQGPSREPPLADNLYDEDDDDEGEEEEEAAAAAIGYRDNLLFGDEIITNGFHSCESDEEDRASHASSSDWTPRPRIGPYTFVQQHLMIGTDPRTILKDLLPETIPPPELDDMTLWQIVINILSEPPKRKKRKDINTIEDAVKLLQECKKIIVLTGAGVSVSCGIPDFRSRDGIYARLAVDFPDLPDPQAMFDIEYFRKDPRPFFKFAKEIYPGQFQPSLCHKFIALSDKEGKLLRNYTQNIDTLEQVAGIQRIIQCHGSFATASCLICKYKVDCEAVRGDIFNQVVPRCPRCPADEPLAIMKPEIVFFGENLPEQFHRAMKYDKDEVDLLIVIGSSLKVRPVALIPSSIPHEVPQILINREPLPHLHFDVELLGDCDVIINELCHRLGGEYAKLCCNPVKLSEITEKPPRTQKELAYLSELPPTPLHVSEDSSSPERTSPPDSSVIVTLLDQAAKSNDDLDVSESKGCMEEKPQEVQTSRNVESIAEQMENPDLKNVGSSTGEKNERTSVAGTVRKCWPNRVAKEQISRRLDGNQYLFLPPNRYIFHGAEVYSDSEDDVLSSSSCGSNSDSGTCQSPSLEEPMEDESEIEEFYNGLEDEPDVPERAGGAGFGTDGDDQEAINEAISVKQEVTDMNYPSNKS

[2] = target: T2, NAD-dependent protein deacetylase sirtuin-1 (Homo sapiens) (UniProt Q96EB6); experiment: Inhibition of SIRT1-mediated p53 deacetylation in human MCF7 cells after 6 hrs by Western blot analysis; assay type: cell-based
T2 sequence (whole entry): T1 sequence (Q96EB6 whole entry)
Summary of the method: (§1)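 MCF-7 cells grown in DMEM with 10% fetal calf serum were treated with graded inhibitor concentrations. Lysate protein was run on a 9% gel, transferred to nitrocellulose, blocked 1 h at room temperature in 5% milk/TBST, and probed for acetyl-p53 and total p53.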

[3] = tested on: T3, NAD-dependent protein deacetylase sirtuin-3, mitochondrial (Homo sapiens), Q9NTG7 [L195F]; experiment: Inhibition of N-terminal His6-tagged SIRT3 L195F mutant (unknown origin) expressed in Escherichia coli BL21(DE3) using ac-RHKKac-AMC as substrate at 50 to 100 uM after 45 mins by fluorometric analysis
T3 sequence (whole entry): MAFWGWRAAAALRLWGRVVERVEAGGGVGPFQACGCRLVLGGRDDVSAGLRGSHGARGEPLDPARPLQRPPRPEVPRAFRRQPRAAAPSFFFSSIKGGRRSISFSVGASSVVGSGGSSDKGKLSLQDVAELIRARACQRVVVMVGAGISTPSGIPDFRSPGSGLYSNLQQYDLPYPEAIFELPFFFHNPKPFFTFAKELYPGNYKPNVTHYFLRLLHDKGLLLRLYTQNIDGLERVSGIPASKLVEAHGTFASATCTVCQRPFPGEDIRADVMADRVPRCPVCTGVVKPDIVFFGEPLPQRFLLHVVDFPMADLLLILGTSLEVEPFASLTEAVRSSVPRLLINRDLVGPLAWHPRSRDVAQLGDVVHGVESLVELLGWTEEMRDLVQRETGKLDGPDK

[4] = target: T2, NAD-dependent protein deacetylase sirtuin-1 (Homo sapiens); experiment: Reversible inhibition of N-terminal His6-tagged SIRT1 coding region (156-664) (unknown origin) expressed in Escherichia coli BL21(DE3) using ac-RHKKac-AMC as substrate incubated at 10-fold IC50 for 30 mins followed by 100-fold dilution measured up to 40 mins by fluorometric analysis
Summary of the method: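 Enzyme was preincubated with inhibitor or DMSO at room temperature for 30 min, then rapidly diluted 100-fold into reaction buffer containing NAD+ and ac-RHKK(ac)-AMC. Deacetylated product was monitored over time, and the slope of the inhibitor curve was compared with the DMSO control.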

[5] = target: T4, NAD-dependent protein deacetylase sirtuin-1 (Homo sapiens, UniProt Q96EB6, N346A); experiment: Inhibition of N-terminal His6-tagged SIRT1 N346A mutant (unknown origin) expressed in Escherichia coli BL21(DE3) using ac-RHKKac-AMC as substrate after 45 mins by fluorometric analysis
Summary of the method: (§2)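 Mutant SIRT1 enzyme levels were set to give the same deacetylase activity as wild type. The AMC-peptide/NAD+ fluorogenic assay ran in Tris pH 8.0 buffer for 45 min at room temperature, followed by nicotinamide stop, trypsin development and a 340/490 nm fluorescence read. IC50 was obtained by curve fitting.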

[6] = target: T4, NAD-dependent protein deacetylase sirtuin-1; experiment: Mixed type inhibition of N-terminal His6-tagged SIRT1 N346A mutant (unknown origin) expressed in Escherichia coli BL21(DE3) using NAD+ as substrate by Lineweaver-Burk plot analysis in presence of ac-RHKKac-AMC
Summary of the method: (§3)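 Velocities of each SIRT1 point mutant were measured at varied inhibitor concentrations with NAD+ varied and peptide present. Reciprocal velocities were plotted against 1/[NAD+], the slopes were replotted versus inhibitor concentration, and Ki was taken from the x-intercepts of these secondary plots.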

[7] = target: T2, NAD-dependent protein deacetylase sirtuin-1 (Homo sapiens); experiment: Noncompetitive inhibition of N-terminal His6-tagged SIRT1 coding region (156-664) (unknown origin) expressed in Escherichia coli BL21(DE3) using ac-RHKKac-AMC as substrate by Lineweaver-Burk plot analysis in presence of NAD+
[8] = target: T5, NAD-dependent protein deacetylase sirtuin-1 (Homo sapiens, UniProt Q96EB6, I347A); experiment: Inhibition of N-terminal His6-tagged SIRT1 I347A mutant (unknown origin) expressed in Escherichia coli BL21(DE3) using ac-RHKKac-AMC as substrate after 45 mins by fluorometric analysis; summary of the method: as §2
[9] = target: T5, NAD-dependent protein deacetylase sirtuin-1; experiment: Mixed type inhibition of N-terminal His6-tagged SIRT1 I347A mutant (unknown origin) expressed in Escherichia coli BL21(DE3) using NAD+ as substrate by Lineweaver-Burk plot analysis in presence of ac-RHKKac-AMC; summary of the method: as §3
[10] = target: T6, NAD-dependent protein deacetylase sirtuin-1 (Homo sapiens, UniProt Q96EB6, F312L); experiment: Inhibition of N-terminal His6-tagged SIRT1 F312L mutant (unknown origin) expressed in Escherichia coli BL21(DE3) using ac-RHKKac-AMC as substrate after 45 mins by fluorometric analysis; summary of the method: as §2
[11] = target: T1, NAD-dependent protein deacetylase sirtuin-1; experiment: Mixed-type inhibition of N-terminal His6-tagged SIRT1 coding region (156-664) (unknown origin) expressed in Escherichia coli BL21(DE3) using NAD+ as substrate by Lineweaver-Burk plot analysis in presence of ac-RHKKac-AMC
Summary of the method: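 With ac-RHKK(ac)-AMC held fixed, NAD+ was varied at several inhibitor concentrations. Fluorogenic deacetylation velocities were analysed by Lineweaver–Burk plots against NAD+ concentration.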

MCF7 = experiment: Effect on p53 protein level in human MCF7 cells at 1.2 to 100 uM after 6 hrs by Western blot analysis; assay type: functional, cell-based; summary of the method: as §1
[12] = target: T6, NAD-dependent protein deacetylase sirtuin-1; experiment: Mixed type inhibition of N-terminal His6-tagged SIRT1 F312L mutant (unknown origin) expressed in Escherichia coli BL21(DE3) using NAD+ as substrate by Lineweaver-Burk plot analysis in presence of ac-RHKKac-AMC; summary of the method: as §3
[13] = target: T7, NAD-dependent protein deacetylase sirtuin-1 (Homo sapiens, UniProt Q96EB6, F273L); experiment: Inhibition of N-terminal His6-tagged SIRT1 F273L mutant (unknown origin) expressed in Escherichia coli BL21(DE3) using ac-RHKKac-AMC as substrate after 45 mins by fluorometric analysis; summary of the method: as §2
[14] = target: T7, NAD-dependent protein deacetylase sirtuin-1; experiment: Mixed type inhibition of N-terminal His6-tagged SIRT1 F273L mutant (unknown origin) expressed in Escherichia coli BL21(DE3) using NAD+ as substrate by Lineweaver-Burk plot analysis in presence of ac-RHKKac-AMC; summary of the method: as §3
[15] = target: T2, NAD-dependent protein deacetylase sirtuin-1 (Homo sapiens); experiment: Inhibition of N-terminal His6-tagged SIRT1 coding region (156-664) (unknown origin) expressed in Escherichia coli BL21(DE3) using 100 uM ac-RHKKac-AMC and 20 uM NAD+ as substrate after 45 mins by fluorometric analysis

T4 sequence (Q96EB6 2-747 N346A limits assumed): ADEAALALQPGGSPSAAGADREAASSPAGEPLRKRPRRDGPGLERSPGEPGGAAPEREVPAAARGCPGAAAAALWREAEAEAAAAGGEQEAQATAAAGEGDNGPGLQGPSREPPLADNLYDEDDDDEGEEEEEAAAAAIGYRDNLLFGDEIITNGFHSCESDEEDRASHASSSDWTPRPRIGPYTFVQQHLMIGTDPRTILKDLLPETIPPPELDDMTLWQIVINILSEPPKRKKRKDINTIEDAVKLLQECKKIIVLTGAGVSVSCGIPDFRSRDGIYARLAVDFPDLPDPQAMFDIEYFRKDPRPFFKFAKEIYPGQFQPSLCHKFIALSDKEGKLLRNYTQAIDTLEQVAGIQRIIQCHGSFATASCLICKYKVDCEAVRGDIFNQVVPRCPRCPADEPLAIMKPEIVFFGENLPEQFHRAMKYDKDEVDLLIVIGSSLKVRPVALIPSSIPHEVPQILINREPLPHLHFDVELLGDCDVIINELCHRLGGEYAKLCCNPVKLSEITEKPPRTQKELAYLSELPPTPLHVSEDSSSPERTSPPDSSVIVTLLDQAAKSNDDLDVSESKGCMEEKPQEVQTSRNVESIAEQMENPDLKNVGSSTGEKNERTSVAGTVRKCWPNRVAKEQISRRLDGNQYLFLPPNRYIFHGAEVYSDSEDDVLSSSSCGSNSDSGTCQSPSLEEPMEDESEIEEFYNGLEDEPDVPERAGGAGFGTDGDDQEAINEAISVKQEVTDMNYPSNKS
T7 sequence (Q96EB6 2-747 F273L limits assumed): as the sequence (Q96EB6 2-747 N346A limits assumed) above, with F272L, A345N counted along it
T6 sequence (Q96EB6 2-747 F312L limits assumed): as the sequence (Q96EB6 2-747 N346A limits assumed) above, with F311L, A345N counted along it
T5 sequence (Q96EB6 2-747 I347A limits assumed): as the sequence (Q96EB6 2-747 N346A limits assumed) above, with A345N, I346A counted along it

| Compound | pIC50 [1] | other results |
| --- | --- | --- |
| COc1ccc(O)cc1C(=O)c1coc2ccc(O)cc12 | 4.38 |  |
| O=C(c1cc(O)ccc1O)c1coc2ccc(O)cc12 | 5.55 | inhibition [2]: Dose-dependent effect; inhibition [3]: Active; inhibition [4]: Active; pIC50 [5]: 3.55; pKi [6]: 3.60; inhibition [7]: Active; pIC50 [8]: 3.38; pKi [9]: 3.76; pIC50 [10]: 3.26; pKi [11]: 6.10; Activity (MCF7): inactive; pKi [12]: 3.60; pIC50 [13]: 3.31; pKi [14]: 3.66; inhibition [15]: Active |
| O=C(c1ccccc1)c1coc2c1cc(O)c1ccccc12 | < 3.52 |  |
| COc1cc2c(C(=O)c3ccc(Br)cc3)c(C)oc2c2ccccc12 | < 3.52 |  |
| Cc1oc2ccc(O)cc2c1C(=O)c1ccc(Br)cc1 | 3.61 |  |
| COc1ccc(C(=O)c2coc3c2cc(O)c2ccccc23)cc1 | 3.59 |  |
| Cc1ccc(C(=O)c2coc3c2cc(O)c2ccccc23)cc1 | < 3.52 |  |
| O=C(c1ccc(Br)cc1)c1coc2ccc(O)cc12 | 3.62 |  |
| O=C(c1ccccc1)c1coc2cc(Br)c(O)c(Br)c12 | 3.70 |  |
| COc1ccc(OC)c(C(=O)c2coc3ccc(O)c(CN4CCOCC4)c23)c1 | < 3.52 |  |
| O=C(c1cccc(O)c1)c1coc2ccc(O)cc12 | 4.51 |  |
| O=C(c1ccc(Br)cc1)c1coc2c1cc(O)c1ccccc12 | 3.84 |  |
| O=C(c1ccccc1O)c1coc2ccc(O)cc12 | 4.15 |  |
| O=C(c1ccccc1)c1coc2ccc(O)c(CN3CCOCC3)c12 | < 3.52 |  |

Further lines, with some results ahead:

| pIC50 [1] | Compound | other results |
| --- | --- | --- |
| < 3.52 | COc1ccc(OC)c(C(=O)c2coc3ccc(O)cc23)c1 |  |
| 4.06 | Cc1cc2occ(C(=O)c3ccc(Cl)cc3)c2cc1O |  |
| 4.35 | COc1ccc(O)c(C(=O)c2coc3ccc(O)cc23)c1 |  |
| < 3.52 | COc1ccc(OC)c(C(=O)c2coc3cc(Br)c(O)c(Br)c23)c1 |  |
| < 3.52 | O=C(c1ccc(OCc2ccccc2)cc1)c1coc2cc(Br)c(O)c(Br)c12 |  |
| < 3.52 | COc1ccc(OC)c(C(=O)c2coc3ccc(OC(C)=O)cc23)c1 |  |
| < 3.52 | CC(=O)Oc1ccc2occ(C(=O)c3ccccc3)c2c1 |  |
